The results in this text go back to PubChem BioAssay AID493187 (Sanford-Burnham Center for Chemical Genomics, 2011).

Out of some 340,000 compounds screened, about 190 (0.056%) were called active. This is one part of a sample in which actives are shown more often than they occur.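 How the source made its calls: active means activation of 40% or more at 20 µM, a change of -40% or lower; inactive means the rest.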

Chain of Hexokinase HKDC1 (Homo sapiens) (Q2TB90 whole entry, looked up): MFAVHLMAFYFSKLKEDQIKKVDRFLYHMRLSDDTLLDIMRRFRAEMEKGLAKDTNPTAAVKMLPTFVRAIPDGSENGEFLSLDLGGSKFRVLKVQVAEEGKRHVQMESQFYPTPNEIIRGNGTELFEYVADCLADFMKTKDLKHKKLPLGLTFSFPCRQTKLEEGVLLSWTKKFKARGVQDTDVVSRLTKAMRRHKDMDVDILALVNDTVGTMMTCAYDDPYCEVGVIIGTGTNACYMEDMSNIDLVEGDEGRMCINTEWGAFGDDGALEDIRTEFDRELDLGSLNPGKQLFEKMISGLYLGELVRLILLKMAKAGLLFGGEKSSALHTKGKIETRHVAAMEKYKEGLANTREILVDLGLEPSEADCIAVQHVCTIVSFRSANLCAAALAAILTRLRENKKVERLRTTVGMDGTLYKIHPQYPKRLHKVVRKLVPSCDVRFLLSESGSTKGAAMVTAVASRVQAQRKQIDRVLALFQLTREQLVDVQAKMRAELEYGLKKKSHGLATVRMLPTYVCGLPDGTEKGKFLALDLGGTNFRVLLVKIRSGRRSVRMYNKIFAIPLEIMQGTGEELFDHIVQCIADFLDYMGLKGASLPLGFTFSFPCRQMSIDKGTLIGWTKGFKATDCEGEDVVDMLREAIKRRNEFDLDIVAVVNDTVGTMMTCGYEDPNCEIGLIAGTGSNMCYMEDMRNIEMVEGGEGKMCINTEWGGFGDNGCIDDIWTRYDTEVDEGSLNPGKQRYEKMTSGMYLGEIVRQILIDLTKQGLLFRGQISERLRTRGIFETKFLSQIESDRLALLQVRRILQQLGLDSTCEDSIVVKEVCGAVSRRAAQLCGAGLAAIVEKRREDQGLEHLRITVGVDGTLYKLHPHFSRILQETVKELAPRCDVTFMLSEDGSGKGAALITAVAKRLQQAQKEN

The experiment has as its target Hexokinase HKDC1 (Homo sapiens) (UniProt Q2TB90). As to the kind of experiment: enhancers of human HKDC1 enzyme activity – biochemical, fluorescence, uHTS, primary screen (AID 493187). As to conditions: recombinant HKDC1, G6PDH/diaphorase resazurin fluorescence; at 20 µM; stronger effect = lower value. Put shortly: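 Signal: coupled resazurin-to-resorufin fluorescence, Ex 525/Em 613 nm. Test system: in-house human HKDC1 enzyme, G6PDH and diaphorase coupling enzymes. Quantity: HKDC1 5 µg/mL. Timing: 90 min reaction at room temperature, dark.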
Take `Cc1cc(C2=NNC(=Nc3ccc(S(=O)(=O)N4CCOCC4)cc3)SC2)c(C)n1CC1CCCO1` (stereo not drawn): the activity change, negative = activation was -70% (active).

As for `CCOC(=O)CSc1nc2ccc(C)cc2n2cnnc12`, the activity change, negative = activation is 53% (inactive). In the case of `O=C(c1cccnc1)N(c1cc2sc(=O)oc2c2ccccc12)S(=O)(=O)c1ccccc1`, the activity change, negative = activation was 38.2% (inactive).

For the compound `COc1ccc(N(CC(=O)N/N=C/c2cccc3c2OCCO3)S(=O)(=O)c2ccc(NC(C)=O)cc2)cc1`, the activity change, negative = activation is 38.1% (inactive). As to `COc1ccc(C(CCN(Cc2ccc(OC)c(OC)c2)C(=O)CCl)c2ccccc2)cc1` (stereo not drawn), the activity change, negative = activation is 35.4% (inactive).

In the case of `O=S(=O)(Nc1ccc(O)c2ccccc12)c1ccc(OC(F)(F)F)cc1`, the activity change, negative = activation is 52% (inactive). As for `CCOC(=O)C1=C(c2ccc(OC)cc2)C(=O)c2ccccc2C1=O`, the activity change, negative = activation was 81.4% (inactive).

Turning to `CCCc1nc2oc3c(OCC)ncnc3c2c2c1COC(C)(C)C2`, the activity change, negative = activation was 37.7% (inactive). The result for `Nc1ccc2nc3c(=O)[nH]c(=S)[nH]c3nc2c1` reads 69.9% (inactive); that for `O=c1ccc2c(-c3ccccc3S(=O)(=O)O)c3ccc(O)c(O)c3oc-2c1O`, 38.4% (inactive); that for `CC(=O)/C(=N\Nc1ccc(Cl)cc1Cl)Sc1cccc2cccnc12`, -40.8% (active). `O=c1[nH]c2ccccc2n2c(-c3ccccc3)nnc12`: the activity change, negative = activation was 46.7% (inactive). For the compound `Clc1cccc(N=C2NN=C(c3ccc4c(c3)OCCO4)CS2)c1`, the activity change, negative = activation was -169% (active). As for `Cc1cc(C(=O)CCl)c(C)n1CC1COc2ccccc2O1` (stereo not drawn), the activity change, negative = activation was 38.2% (inactive). `COc1ccc2c(c1)c(=Cc1ccc(N(C)C)cc1)c1cc(-c3ccccc3)[n+](C)n12`: the activity change, negative = activation is 43.2% (inactive). As for `CCn1cc(C(=O)NCc2ccc3c(c2)OCO3)c2cc(OC)c(OC)cc2c1=O`, the activity change, negative = activation is 37.8% (inactive). Turning to `O=C(NC1=CC(=O)c2ccccc2C1=O)c1ccccc1`, the activity change, negative = activation was 54.1% (inactive).

As to `C[N+](C)(CCCCCC[N+](C)(C)CCCN1C(=O)c2cccc3cccc(c23)C1=O)CCCN1C(=O)c2cccc3cccc(c23)C1=O`, the activity change, negative = activation is -66.9% (active). `COc1ccc(NC(=O)CSc2ccc(-c3ccco3)nn2)c(OC)c1`: the activity change, negative = activation was 47.3% (inactive). Turning to `CN1c2ccc(C=O)c3c(C=O)ccc(c23)N(C)C1(C)C`, the activity change, negative = activation was 36.4% (inactive).

Consider `Cc1ccc2oc(=O)c3cnn(CC(=O)N4CCCCCC4)c3c2c1`, for which the activity change, negative = activation was -44.7% (active). The result for `O=C1C(Cl)=C(Oc2ccccc2)C(=O)c2ccccc21` reads 65.2% (inactive).

For the compound `Cc1ccc(Nc2nc(-c3sc(NC(=O)c4ccccc4)nc3C)cs2)cc1`, the activity change, negative = activation was -77.6% (active). Turning to `O=C(CSc1cccc2cccnc12)N/N=C/c1cccnc1`, the activity change, negative = activation is -52.6% (active). As to `CCc1ccc2c(c1)C1(NN=C(c3ccccc3)S1)C(=O)N2` (stereo not drawn), the activity change, negative = activation was -48.1% (active). `CC(=O)N(C1=C(Cl)C(=O)c2ccccc2C1=O)c1ccc(C(=O)O)cc1`: the activity change, negative = activation was 52.2% (inactive). On to `CC(C)(C)Nc1c(N)c(=O)oc2ccccc12`, for which the activity change, negative = activation is 44.6% (inactive). The result for `CCC(=C/c1sc2ccc3ccccc3c2[n+]1C)/C=C1\Sc2ccc3ccccc3c2N1C` reads 45% (inactive).
